Measured values as given in ChEMBL document CHEMBL1772969, “Synthesis, structure-activity relationship, and antimalarial activity of ureas and thioureas of 15-membered azalides” (J Med Chem, 2011).
Values after ≈ are worked out from the molar mass of the structure shown. Active and inactive are the calls of the source. The calls are words filed in the database; no cut-off is given here.

Tests used:
[1] = Half life in human liver microsomes at 1 uM by LCMS analysis; format: ADME, Microsome
In short: (§1)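 Compound at 1 μM final with 0.5 mg/mL pooled human or mouse liver microsomes, 1.3 mM NADP, 3.3 mM MgCl₂, 0.1 M PBS pH 7.4. Reaction started with 1 U/mL G6PD, shaken at 37 °C. Aliquots quenched with cold acetonitrile at 0, 10, 20, 30 and 60 min and quantified by LCMS. t₁/₂ taken from log plot of total ion chromatogram area remaining.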

[2] = test system: THP-1; assay: Cytotoxicity against human THP1 cells after 1 to 4 hrs by MTS assay; format: cell-based
In short: (§2)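 HepG2 and THP-1 cells grown in RPMI 1640 with 10% FBS at 37 °C, 5% CO₂, and passaged twice weekly. Compounds applied as continuous exposure. Viability read by MTS reagent, 1–4 h incubation, absorbance at 490 nm; IC₅₀ derived.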

[3] = test system: Plasmodium falciparum; assay: Antimalarial activity against multidrug-resistant Plasmodium falciparum TM91C235 after 48 hrs by [3H]hypoxanthine incorporation assay; format: functional, organism-based
In short: (§3)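 [3H]hypoxanthine incorporation assay (Desjardins method, Milhous modification) with 48 h drug exposure. Compounds and controls were 2-fold diluted across 11 concentrations. IC50 was fitted by nonlinear logistic dose-response. Values are averaged where multiple results were generated, with relative errors usually <30%.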

[4] = test system: Plasmodium falciparum; assay: Antimalarial activity against chloroquine-sensitive Plasmodium falciparum D6 after 48 hrs by [3H]hypoxanthine incorporation assay; format: functional, organism-based; in short: as §3
[5] = test system: HepG2; assay: Cytotoxicity against human HepG2 cells after 1 to 4 hrs by MTS assay; format: cell-based; in short: as §2
[6] = Half life in Sprague-Dawley rat at 10 mg/kg, iv and 30 mg/kg, po; format: ADME, organism-based; conditions: in vivo
In short: (§4)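 Male Sprague-Dawley rats (250–300 g), crossover design. Dosed 10 mg/kg iv, then 2-day washout, then 30 mg/kg oral (free base equivalent), formulated in 1%/20% Encapsin (w/v) and saline. Blood sampled up to 24 h and analysed by LC-MS/MS. Clearance and terminal-phase Vd based on blood concentration.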

[7] = Oral bioavailability in Sprague-Dawley rat at 30 mg/kg; format: ADME, organism-based; conditions: in vivo; in short: as §4
[8] = test system: Plasmodium falciparum; assay: Antimalarial activity against chloroquine/pyrimethamine-resistant Plasmodium falciparum W2 after 48 hrs by [3H]hypoxanthine incorporation assay; format: functional, organism-based; in short: as §3
[9] = Half life in mouse liver microsomes at 1 uM by LCMS analysis; format: ADME, Microsome; in short: as §1
[10] = test system: Plasmodium berghei; assay: Antiplasmodial activity against Plasmodium berghei KBG-173 infected in sc dosed mouse administered bid for 3 days; format: functional
In short: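 Male mice (24-30 g) were infected ip with 5 × 10⁶ P. berghei KBG-173-infected erythrocytes. Drug suspended in palm/peanut oil was given sc twice daily on days 3-5 post-infection at 160, 40 or 10 mg/kg per dose, 0.01 mL/g, in groups of 4-5. Blood films were taken day 6, then biweekly to day 31. Mice smear-negative on day 31 were counted cured. CD50 is the daily dose curing 50%.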

[11] = Blood clearance in Sprague-Dawley rat at 10 mg/kg, iv and 30 mg/kg, po; format: ADME, organism-based; conditions: whole blood; in short: as §4
[12] = test system: Plasmodium berghei; assay: Antiplasmodial activity against Plasmodium berghei KBG-173 infected in mouse assessed as mouse without parasitemia at 960 mg/kg, sc bid for 3 days measured on day 31; format: functional, organism-based; design: dose 960 mg/kg
In short: (§5)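 P. berghei KBG-173: 5 × 10⁶ infected erythrocytes injected intraperitoneally into male mice (24–30 g); parasitemia 1.0–3.7% by day 3. Oil suspension given subcutaneously twice daily at 160, 40 or 10 mg/kg on days 3–5 postinfection (totals 960/240/60 mg/kg); 4–5 mice per group. Blood films on day 6, then biweekly to day 31; film-negative on day 31 counted as cured.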

[13] = Apparent volume of distribution during terminal phase in Sprague-Dawley rat at 10 mg/kg, iv and 30 mg/kg, po; format: ADME, organism-based; conditions: in vivo, read-out: Vz/F; in short: as §4
[14] = test system: Plasmodium falciparum; assay: Antimalarial activity against Plasmodium falciparum after 68 hrs; format: functional, organism-based
[15] = test system: Plasmodium berghei; assay: Antiplasmodial activity against Plasmodium berghei KBG-173 infected in mouse assessed as mouse without parasitemia at 240 mg/kg, sc bid for 3 days measured on day 31; format: functional, organism-based; design: dose 240 mg/kg; in short: as §5
[16] = test system: Plasmodium falciparum; assay: Ratio of compound IC50 to Azithromycin IC50 for Plasmodium falciparum; format: functional
[17] = test system: Plasmodium berghei; assay: Antiplasmodial activity against Plasmodium berghei KBG-173 infected in mouse assessed as mouse without parasitemia at 60 mg/kg, sc bid for 3 days measured on day 31; format: functional, organism-based; design: dose 60 mg/kg; in short: as §5

Row | Structure (SMILES) | half-life at 1 µM [1] | IC50 [2] | IC50 [3] | IC50 [4] | IC50 [5] | half-life [6] | bioavailability [7] | IC50 [8] | half-life at 1 µM [9] | CD50 [10] | clearance [11] | Activity [12] | Vd/F [13] | IC50 [14] | Activity [15] | Ratio IC50 [16] | Activity [17]
1 | CC[C@H]1OC(=O)[C@H](C)[C@@H](O[C@H]2C[C@@](C)(OC)[C@@H](O)[C@H](C)O2)[C@H](C)[C@@H](O[C@@H]2O[C@H](C)C[C@H](N(C)C)[C@H]2O)[C@](C)(O)C[C@@H](C)CN(CCCN(CCC#N)C(=O)Nc2ccc(Cl)cc2Cl)[C@H](C)[C@@H](O)[C@]1(C)O | > 2 h | 15 µM | 0.123 µM | 0.229 µM | 22 µM | 41.5 h | 18.4% | 0.199 µM | > 2 h | 420 mg/kg | 7.7 mL/min/kg | Active | 23.3 L/kg | – | – | – | –
2 | CC[C@H]1OC(=O)[C@H](C)[C@@H](O[C@H]2C[C@@](C)(OC)[C@@H](O)[C@H](C)O2)[C@H](C)[C@@H](O[C@@H]2O[C@H](C)C[C@H](N(C)C)[C@H]2O)[C@](C)(O)C[C@@H](C)CN(C)[C@H](C)[C@@H](O)[C@]1(C)O [AZITHROMYCIN] | > 2 h | > 50 µM | 2.11 µM | 1.04 µM | > 50 µM | 24 h | 33% | 2.29 µM | > 2 h | 50 mg/kg | 11 mL/min/kg | Active | 20 L/kg | 0.5 µg/mL (≈ 0.668 µM) | Active | 88 | –
3 | CC[C@H]1OC(=O)[C@H](C)[C@@H](O[C@H]2C[C@@](C)(OC)[C@@H](O)[C@H](C)O2)[C@H](C)[C@@H](O[C@@H]2O[C@H](C)C[C@H](N(C)C)[C@H]2O)[C@](C)(O)C[C@@H](C)CN(CCCN(CCC#N)C(=S)NCCc2ccccc2)[C@H](C)[C@@H](O)[C@]1(C)O | 1.72 h | 6 µM | 0.048 µM | 0.088 µM | 13 µM | – | – | 0.051 µM | > 2 h | >960 mg/kg | – | inactive | – | – | – | – | inactive
